From ChEMBL document CHEMBL2062463 (Bioorg Med Chem Lett, 2012)

Assays:
[1] = Lipophilicity, log D of the compound in octanol and water at pH 7.4 by shake flask method; format: physicochemical
[2] = Chemical stability of the compound in 1% tween-20 up to 24 hrs in dark; format: physicochemical
In short: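 Radiolabelled [125I] compound held in saline containing 1% Tween-20 at 37 °C in the dark for up to 24 h. Radiochemical stability checked over that period.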

[3] = test system: Serum; experiment: Stability in human serum by HPLC analysis; format: ADME, cell-free
In short: (§1)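 [125I]-labelled compound incubated in fresh human serum at 4 °C and 37 °C at several time intervals. Bound fraction estimated after ethanol precipitation-extraction of proteins. Supernatant analysed by HPLC for intact radiolabelled compound.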

[4] = Protein binding in human serum by HPLC analysis; format: ADME, cell-free; conditions: read-out: PB (converted); in short: as §1
[5] = Antiproliferative activity against human HAEC cells expressing VEGFR after 72 hrs by MTT assay; format: functional, cell-based
In short: (§2)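 MTT reduction by mitochondrial enzyme as viability read-out in primary endothelial HAEC and cancer HT29 cells. IC50 is the concentration giving 50% inhibition of proliferation, taken from dose-response curves of percent proliferation plotted against compound concentration.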

[6] = molecular target: Vascular endothelial growth factor receptor 2 (Homo sapiens, UniProt P35968); experiment: Competitive inhibition of VEGFR2 by qPCR method
[7] = test system: HT-29; experiment: Antiproliferative activity against human HT-29 cells expressing VEGFR after 72 hrs by MTT assay; format: functional, cell-based; conditions: HT-29, 72 h; in short: as §2

Chain of Vascular endothelial growth factor receptor 2 (P35968 whole entry): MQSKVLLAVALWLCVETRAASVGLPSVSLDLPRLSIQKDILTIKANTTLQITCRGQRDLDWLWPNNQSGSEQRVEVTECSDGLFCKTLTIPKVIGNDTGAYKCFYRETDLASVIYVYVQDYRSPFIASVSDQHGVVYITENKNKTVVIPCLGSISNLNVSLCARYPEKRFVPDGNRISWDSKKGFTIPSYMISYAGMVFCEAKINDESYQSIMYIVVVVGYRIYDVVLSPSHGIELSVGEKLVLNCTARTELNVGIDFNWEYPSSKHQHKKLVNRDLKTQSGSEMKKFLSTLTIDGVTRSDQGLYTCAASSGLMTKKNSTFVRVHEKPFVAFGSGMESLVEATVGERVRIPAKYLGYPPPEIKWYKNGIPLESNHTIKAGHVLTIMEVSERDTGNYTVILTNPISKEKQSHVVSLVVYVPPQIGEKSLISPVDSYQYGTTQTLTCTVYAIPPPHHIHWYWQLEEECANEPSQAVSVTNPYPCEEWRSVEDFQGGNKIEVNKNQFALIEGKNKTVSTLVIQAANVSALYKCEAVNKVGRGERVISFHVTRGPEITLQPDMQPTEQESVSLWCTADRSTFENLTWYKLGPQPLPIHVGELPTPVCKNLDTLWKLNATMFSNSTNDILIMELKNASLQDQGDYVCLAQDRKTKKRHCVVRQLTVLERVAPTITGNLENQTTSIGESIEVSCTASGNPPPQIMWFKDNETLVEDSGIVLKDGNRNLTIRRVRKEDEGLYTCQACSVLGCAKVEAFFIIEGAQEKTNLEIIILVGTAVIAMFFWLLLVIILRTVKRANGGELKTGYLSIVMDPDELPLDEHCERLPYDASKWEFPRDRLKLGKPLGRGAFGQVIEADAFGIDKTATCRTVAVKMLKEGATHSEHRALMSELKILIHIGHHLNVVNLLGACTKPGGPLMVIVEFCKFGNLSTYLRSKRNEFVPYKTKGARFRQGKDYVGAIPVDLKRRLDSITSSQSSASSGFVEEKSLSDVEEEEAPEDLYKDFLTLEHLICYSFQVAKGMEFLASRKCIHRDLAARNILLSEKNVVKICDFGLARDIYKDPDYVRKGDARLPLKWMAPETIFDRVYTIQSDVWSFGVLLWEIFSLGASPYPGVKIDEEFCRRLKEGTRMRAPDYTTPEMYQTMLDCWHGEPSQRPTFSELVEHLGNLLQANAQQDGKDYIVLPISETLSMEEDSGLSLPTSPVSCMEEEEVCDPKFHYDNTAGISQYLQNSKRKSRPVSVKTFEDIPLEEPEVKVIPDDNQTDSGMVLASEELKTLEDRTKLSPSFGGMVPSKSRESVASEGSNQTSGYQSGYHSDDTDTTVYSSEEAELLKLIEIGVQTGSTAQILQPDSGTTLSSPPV

| SMILES | logD [1] | Stability [2] | Stability [3] | fraction unbound [4] | IC50 [5] | Kd [6] | IC50 [7] |
| --- | --- | --- | --- | --- | --- | --- | --- |
| CCN(CC)CCNC(=O)c1c(C)[nH]c(/C=C2\C(=O)Nc3ccc([125I])cc32)c1C | 2.25 | Stable | Stable | 0.95 | – | – | – |
| CCN(CC)CCNC(=O)c1c(C)[nH]c(/C=C2\C(=O)Nc3ccc(I)cc32)c1C | – | – | – | – | 1120 nM | 16 nM | 1810 nM |
| CCN(CC)CCNC(=O)c1c(C)[nH]c(/C=C2\C(=O)Nc3ccc(F)cc32)c1C [SUNITINIB] | – | – | – | – | 100 nM | – | 330 nM |
